ChEMBL document CHEMBL2311431, “Synthesis and biological evaluation of some 5-arylidene-2-(1,3-thiazol-2-ylimino)-1,3-thiazolidin-4-ones as dual anti-inflammatory/antimicrobial agents” (Bioorg Med Chem, 2013)
In brackets after ≈: the same amount, converted by molar mass.

Tests used:
Mus musculus [1] = test: Acute toxicity in AKR mouse up to 0.5 mmol/kg, ip; type: organism-based; settings: in vivo
Mus musculus [2] = test: Antiinflammatory activity in AKR mouse assessed as inhibition of carrageenan-induced paw edema at 0.01 mmol/kg, ip measured after 3.5 hrs of carrageenan-challenge; type: functional
Procedure, shortened: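 AKR mice of both sexes (pregnant females excluded), 6-10 per group, fasted during the experiment. Edema induced by intradermal 0.05 mL of 2% carrageenin into the right hind paw. Compound given at 0.01 mmol/kg ip, suspended in water with Tween-80, at the same time as carrageenin.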

[3] = biological target: T1, Prostaglandin G/H synthase 1 (Ovis aries) (UniProt P05979); test: (§1) Inhibition of ovine COX1 assessed as inhibition of PGF2a production by enzyme immunoassay; parameters: concentration or dose not given beside the values; settings: concentration not given here
T1 sequence (whole entry): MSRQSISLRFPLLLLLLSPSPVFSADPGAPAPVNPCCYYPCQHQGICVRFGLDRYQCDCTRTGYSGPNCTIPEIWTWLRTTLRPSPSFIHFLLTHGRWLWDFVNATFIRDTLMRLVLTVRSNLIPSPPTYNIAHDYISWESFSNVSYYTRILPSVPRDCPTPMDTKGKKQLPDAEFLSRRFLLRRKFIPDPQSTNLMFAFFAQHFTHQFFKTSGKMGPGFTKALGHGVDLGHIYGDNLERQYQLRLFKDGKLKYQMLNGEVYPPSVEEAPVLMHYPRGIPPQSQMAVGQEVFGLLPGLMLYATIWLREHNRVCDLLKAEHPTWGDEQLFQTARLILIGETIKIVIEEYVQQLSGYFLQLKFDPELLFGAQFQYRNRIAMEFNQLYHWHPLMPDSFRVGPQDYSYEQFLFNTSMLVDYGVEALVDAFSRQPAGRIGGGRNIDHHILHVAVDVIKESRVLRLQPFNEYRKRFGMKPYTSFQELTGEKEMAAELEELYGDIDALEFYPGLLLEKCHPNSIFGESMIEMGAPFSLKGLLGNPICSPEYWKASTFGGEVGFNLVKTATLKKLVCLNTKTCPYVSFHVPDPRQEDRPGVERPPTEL
Procedure, shortened: (§2)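 Ovine COX-1 from a commercial screening kit, tested with 0.1 µM arachidonic acid, which is below the saturating level. COX-derived PGH2 is reduced by SnCl2 to PGF2a, quantified by enzyme immunoassay with a broad prostaglandin antibody. At least triplicate.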

[4] = biological target: T2, Prostaglandin G/H synthase 1 (Ovis aries, UniProt P05979); test: as §1; procedure, shortened: as §2
T2 sequence (P05979 whole entry): T1 sequence (whole entry)

[5] = (§3) Inhibition of soybean lipoxygenase assessed as inhibition of sodium linolate conversion to 13-hydroperoxylinoleic acid after 4 mins by spectrophotometry; parameters: species or system Glycine max; settings: read-out: IC50
Glycine max = test: as §3
Aspergillus niger [6] = test: Fungicidal activity against Aspergillus niger ATCC 6275 after 72 hrs by serial subcultivation method; type: functional; settings: ATCC 6275, 72 h
Aspergillus niger [7] = test: Antifungal activity against Aspergillus niger ATCC 6275 after 72 hrs by serial dilution technique; type: functional; settings: ATCC 6275, 72 h
Procedure, shortened: (§4)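 Serial dilution in malt broth; compounds from 1 mg/ml stocks in 5% DMSO; 72 h at 28 °C. MIC is the lowest concentration with no visible growth under a binocular microscope. Run in duplicate, repeated three times.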

Aspergillus fumigatus [8] = test: Fungicidal activity against Aspergillus fumigatus after 72 hrs by serial subcultivation method; type: functional
Aspergillus flavus [9] = test: Fungicidal activity against Aspergillus flavus ATCC 9643 after 72 hrs by serial subcultivation method; type: functional; settings: ATCC 9643, 72 h
Trichoderma viride [10] = test: Fungicidal activity against Trichoderma viride IAM 5061 after 72 hrs by serial subcultivation method; type: functional; settings: IAM 5061, 72 h
Penicillium ochrochloron [11] = test: Fungicidal activity against Penicillium ochrochloron ATCC 9112 after 72 hrs by serial subcultivation method; type: functional; settings: ATCC 9112, 72 h
Aspergillus flavus [12] = test: Antifungal activity against Aspergillus flavus ATCC 9643 after 72 hrs by serial dilution technique; type: functional; settings: ATCC 9643, 72 h; procedure, shortened: as §4
Talaromyces funiculosus [13] = test: Fungicidal activity against Penicillium funiculosum ATCC 36839 after 72 hrs by serial subcultivation method; type: functional; settings: ATCC 36839, 72 h
Aspergillus fumigatus [14] = test: Antifungal activity against Aspergillus fumigatus after 72 hrs by serial dilution technique; type: functional; procedure, shortened: as §4
Trichoderma viride [15] = test: Antifungal activity against Trichoderma viride IAM 5061 after 72 hrs by serial dilution technique; type: functional; settings: IAM 5061, 72 h; procedure, shortened: as §4
Penicillium ochrochloron [16] = test: Antifungal activity against Penicillium ochrochloron ATCC 9112 after 72 hrs by serial dilution technique; type: functional; settings: ATCC 9112, 72 h; procedure, shortened: as §4
Talaromyces funiculosus [17] = test: Antifungal activity against Penicillium funiculosum ATCC 36839 after 72 hrs by serial dilution technique; type: functional; settings: ATCC 36839, 72 h; procedure, shortened: as §4
Escherichia coli [18] = test: Bactericidal activity against Escherichia coli ATCC 35210 after 72 hrs by serial subcultivation method; type: functional; settings: ATCC 35210, 72 h
Pseudomonas aeruginosa [19] = test: Bactericidal activity against Pseudomonas aeruginosa ATCC 27853 after 72 hrs by serial subcultivation method; type: functional; settings: ATCC 27853, 72 h
Listeria monocytogenes [20] = test: Bactericidal activity against Listeria monocytogenes NCTC 7973 after 72 hrs by serial subcultivation method; type: functional; settings: NCTC 7973, 72 h
Bacillus cereus [21] = test: Bactericidal activity against Bacillus cereus clinical isolate after 72 hrs by serial subcultivation method; type: functional
Micrococcus flavus [22] = test: Bactericidal activity against Micrococcus flavus ATCC 10240 after 72 hrs by serial subcultivation method; type: functional; settings: ATCC 10240, 72 h
Staphylococcus aureus [23] = test: Bactericidal activity against Staphylococcus aureus ATCC 6538 after 72 hrs by serial subcultivation method; type: functional; settings: ATCC 6538, 72 h
Escherichia coli [24] = test: Antibacterial activity against Escherichia coli ATCC 35210 after 24 hr by microdilution test; type: functional; settings: ATCC 35210, 24 h
Procedure, shortened: (§5)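 Broth microdilution in LB medium, about 1.0×10^4 cfu per well; compounds from 1 mg/ml stocks in 5% DMSO. Incubated 24 h. MIC is the lowest concentration with no visible growth under a binocular microscope. Run in duplicate, repeated three times.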

Listeria monocytogenes [25] = test: Antibacterial activity against Listeria monocytogenes NCTC 7973 after 24 hr by microdilution test; type: functional; settings: NCTC 7973, 24 h; procedure, shortened: as §5
Pseudomonas aeruginosa [26] = test: Antibacterial activity against Pseudomonas aeruginosa ATCC 27853 after 24 hr by microdilution test; type: functional; settings: ATCC 27853, 24 h; procedure, shortened: as §5
Micrococcus flavus [27] = test: Antibacterial activity against Micrococcus flavus ATCC 10240 after 24 hr by microdilution test; type: functional; settings: ATCC 10240, 24 h; procedure, shortened: as §5
Bacillus cereus [28] = test: Antibacterial activity against Bacillus cereus clinical isolate after 24 hr by microdilution test; type: functional; procedure, shortened: as §5
Staphylococcus aureus [29] = test: Antibacterial activity against Staphylococcus aureus ATCC 6538 after 24 hr by microdilution test; type: functional; settings: ATCC 6538, 24 h; procedure, shortened: as §5

Row | SMILES | Activity (Mus musculus [1]) | inhibition in vivo at 10 µmol/kg (Mus musculus [2]) | inhibition [3] | IC50 [5] | inhibition (Glycine max) | MFC (Aspergillus niger [6]) | MIC (Aspergillus niger [7]) | MFC (Aspergillus fumigatus [8]) | MFC (Aspergillus flavus [9]) | MFC (Trichoderma viride [10]) | MFC (Penicillium ochrochloron [11]) | MIC (Aspergillus flavus [12]) | MFC (Talaromyces funiculosus [13]) | MIC (Aspergillus fumigatus [14]) | MIC (Trichoderma viride [15]) | MIC (Penicillium ochrochloron [16]) | MIC (Talaromyces funiculosus [17]) | MBC (Escherichia coli [18]) | MBC (Pseudomonas aeruginosa [19]) | MBC (Listeria monocytogenes [20]) | further results
1 | O=C1N/C(=N\c2nccs2)S/C1=C\c1c(Cl)cccc1Cl | Non-toxic | 58.5% | 100% | 137 µM | 43% | 70.2 µM (≈ 25 µg/mL) | 56.2 µM (≈ 20 µg/mL) | 70.2 µM (≈ 25 µg/mL) | 70.2 µM (≈ 25 µg/mL) | 28.1 µM (≈ 10 µg/mL) | 56.2 µM (≈ 20 µg/mL) | 56.2 µM (≈ 20 µg/mL) | 70.2 µM (≈ 25 µg/mL) | 56.2 µM (≈ 20 µg/mL) | 21.1 µM (≈ 7.52 µg/mL) | 28.1 µM (≈ 10 µg/mL) | 28.1 µM (≈ 10 µg/mL) | 56.2 µM (≈ 20 µg/mL) | 28.1 µM (≈ 10 µg/mL) | 84.2 µM (≈ 30 µg/mL) | IC50 [4]: 78 µM; MBC (Bacillus cereus [21]): 28.1 µM (≈ 10 µg/mL); MBC (Micrococcus flavus [22]): 84.2 µM (≈ 30 µg/mL); MBC (Staphylococcus aureus [23]): 56.2 µM (≈ 20 µg/mL); MIC (Escherichia coli [24]): 28.1 µM (≈ 10 µg/mL); MIC (Listeria monocytogenes [25]): 56.2 µM (≈ 20 µg/mL); MIC (Pseudomonas aeruginosa [26]): 21.1 µM (≈ 7.52 µg/mL); MIC (Micrococcus flavus [27]): 56.2 µM (≈ 20 µg/mL); MIC (Bacillus cereus [28]): 21.1 µM (≈ 7.52 µg/mL); MIC (Staphylococcus aureus [29]): 28.1 µM (≈ 10 µg/mL)
2 | O=C1N/C(=N\c2nccs2)S/C1=C\c1ccc(F)cc1 | Non-toxic | 65.6% | 44% | > 150 µM | 35% | 65.4 µM (≈ 20 µg/mL) | 32.7 µM (≈ 9.99 µg/mL) | 65.4 µM (≈ 20 µg/mL) | 81.9 µM (≈ 25 µg/mL) | 65.4 µM (≈ 20 µg/mL) | 65.4 µM (≈ 20 µg/mL) | 65.4 µM (≈ 20 µg/mL) | 65.4 µM (≈ 20 µg/mL) | 49.1 µM (≈ 15 µg/mL) | 32.7 µM (≈ 9.99 µg/mL) | 32.7 µM (≈ 9.99 µg/mL) | 32.7 µM (≈ 9.99 µg/mL) | 65.4 µM (≈ 20 µg/mL) | 65.4 µM (≈ 20 µg/mL) | 98.2 µM (≈ 30 µg/mL) | MBC (Bacillus cereus [21]): 32.7 µM (≈ 9.99 µg/mL); MBC (Micrococcus flavus [22]): 81.9 µM (≈ 25 µg/mL); MBC (Staphylococcus aureus [23]): 65.4 µM (≈ 20 µg/mL); MIC (Escherichia coli [24]): 32.7 µM (≈ 9.99 µg/mL); MIC (Listeria monocytogenes [25]): 81.9 µM (≈ 25 µg/mL); MIC (Pseudomonas aeruginosa [26]): 32.7 µM (≈ 9.99 µg/mL); MIC (Micrococcus flavus [27]): 65.4 µM (≈ 20 µg/mL); MIC (Bacillus cereus [28]): 24.6 µM (≈ 7.51 µg/mL); MIC (Staphylococcus aureus [29]): 32.7 µM (≈ 9.99 µg/mL)
